Data reported in ChEMBL document CHEMBL1144450 (J Med Chem, 2005).

What was measured:
Rattus norvegicus = assay: In vivo antiinflammatory activity after 3 hr of oral administration was determined using rat carrageenan induced paw edema model; format: functional; settings: read-out: ID50 (the source's name)
Summary of the method: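 Carrageenan-induced foot paw edema in rats, with the test compound and reference drugs given orally. Activity is expressed as ID50 in mg/kg.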

[1] = Percentage of nitric oxide released upon incubation in the presence of guinea pig serum in PBS pH 7.4, 37 degree C for 1.5 h; format: functional; design: concentration or dose not given beside the values
Summary of the method: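 Test compound (2.0 × 10-4 mmol) was incubated with 260 µL guinea pig serum in PBS at pH 7.4, 37 °C, for 1.5 h. Nitrite was determined by the Griess reaction. Release is given as percent of a theoretical maximum of 2 mol NO per mol compound, SEM, n = 3.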

[2] = Percentage of nitric oxide released by the compound when incubated in phosphate buffer solution at pH 7.4, 37 degree C for 1.5 h; format: functional
Summary of the method: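 The compound was incubated in PBS at pH 7.4 and 37 °C for 1.5 h. Nitric oxide was quantified as nitrite by the Griess reaction. Release is expressed as percent of a theoretical maximum of 2 mol NO per mol compound, SEM, n = 3.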

[3] = biological target: T1, Prostaglandin G/H synthase 1 (Ovis aries, UniProt P05979); assay: In vitro inhibitory concentration against COX-1 enzyme
T1 sequence (P05979 whole entry): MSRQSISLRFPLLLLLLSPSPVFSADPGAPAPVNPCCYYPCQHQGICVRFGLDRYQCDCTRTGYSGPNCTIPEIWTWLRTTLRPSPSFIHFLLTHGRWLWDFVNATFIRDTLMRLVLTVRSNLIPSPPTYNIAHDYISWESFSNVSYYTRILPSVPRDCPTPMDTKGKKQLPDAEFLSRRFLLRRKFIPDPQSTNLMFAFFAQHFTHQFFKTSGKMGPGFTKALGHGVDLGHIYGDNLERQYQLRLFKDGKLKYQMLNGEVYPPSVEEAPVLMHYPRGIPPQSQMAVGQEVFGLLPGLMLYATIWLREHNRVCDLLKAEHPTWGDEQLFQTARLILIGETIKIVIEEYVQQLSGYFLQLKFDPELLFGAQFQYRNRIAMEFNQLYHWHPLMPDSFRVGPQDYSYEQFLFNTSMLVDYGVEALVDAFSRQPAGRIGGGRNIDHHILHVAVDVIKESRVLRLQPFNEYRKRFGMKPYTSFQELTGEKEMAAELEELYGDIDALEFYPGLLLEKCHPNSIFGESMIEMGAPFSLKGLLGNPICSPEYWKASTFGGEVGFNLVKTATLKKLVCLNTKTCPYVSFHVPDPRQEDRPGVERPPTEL

[4] = Percentage of nitric oxide released by the compound when incubated in the presence of pig liver esterase in phosphate buffer solution at pH 7.4, 37 degree C for 1.5 h; format: functional
Summary of the method: (§1)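 Pig liver esterase was added at 2 equiv (1 mol compound : 2 mol esterase) in PBS at pH 7.4, 37 °C, 1.5 h. Nitrite from NO was measured by the Griess reaction. Release is given as percent of a theoretical 2 mol NO per mol compound, SEM, n = 3.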

[5] = Percentage of nitric oxide released upon incubation in the presence of pig liver esterase in phosphate buffer solution at pH 7.4, 37 degree C for 1.5 h; format: functional; summary of the method: as §1

| Structure (SMILES) | ED50 (Rattus norvegicus) | Activity [1] | Activity [2] | IC50 [3] | Activity [4] | Activity [5] |
| --- | --- | --- | --- | --- | --- | --- |
| COc1ccc2c(c1)c(CC(=O)O)c(C)n2C(=O)c1ccc(Cl)cc1 [INDOMETHACIN] | 4.2 mg/kg | – | – | – | – | – |
| CC(=O)Oc1ccccc1C(=O)OCO/N=[N+](\[O-])N1CCCC1 | 182 mg/kg | 88.9% | 14.8% | > 100 µM | 18.5% | – |
| CN(C)/[N+]([O-])=N/O | – | – | 95.2% | – | – | – |
| CC(C)Cc1ccc(C(C)C(=O)OCO/N=[N+](\[O-])N2CCCC2)cc1 (centres undefined) | 66.8 mg/kg | 89.2% | 14.9% | > 100 µM | – | 16.3% |
| CC(=O)Oc1ccccc1C(=O)OCO/N=[N+](\[O-])N(C)C | 151 mg/kg | 81.6% | 15.4% | > 100 µM | – | 19.1% |
| COc1ccc2c(c1)c(CC(=O)OCO/N=[N+](\[O-])N1CCCC1)c(C)n2C(=O)c1ccc(Cl)cc1 | 10.7 mg/kg | 89.1% | 15.1% | > 100 µM | – | 16.3% |
| CC(C)Cc1ccc(C(C)C(=O)OCO/N=[N+](\[O-])N(C)C)cc1 (centres undefined) | 62.3 mg/kg | 93.6% | 16.1% | > 100 µM | – | 17.3% |
| CC(C)Cc1ccc(C(C)C(=O)O)cc1 (centres undefined) [IBUPROFEN] | 67.4 mg/kg | – | – | – | – | – |
| [O-]/[N+](=N\O)N1CCCC1 | – | – | 94% | – | – | – |
| COc1ccc2c(c1)c(CC(=O)OCO/N=[N+](\[O-])N(C)C)c(C)n2C(=O)c1ccc(Cl)cc1 | 5.9 mg/kg | 86.3% | 14.3% | > 100 µM | – | 16.9% |
